From ChEMBL document CHEMBL3351637 (Eur J Med Chem, 2014)
Activity calls are given as the source filed them. The rule behind the calls is not given here.

What was measured:
[1] = system: A549; assay: Cytotoxicity against human A549 cells after 48 hrs by SRB assay; assay type: functional, cell-based; details: A549, 48 h
[2] = system: A549; assay: Inhibition of microtubule bundle formation in human A549 cells assessed as cell detachment at 200 ug/mL incubated for 1 hr by alpha-tubulin staining based fluorescence microscopy
Summary of the method: (§1)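 A549 cells seeded on glass coverslips at 50000 cells/ml, grown 24 h, then exposed 1 h to 200 µg/ml conjugate or parent drug. Fixed and permeabilized in methanol at -20°C for 6 min, blocked in PBS + 5% BSA, stained with anti-α-tubulin (1:500, 1 h, 37°C), Alexa568 secondary and DAPI nuclei, then imaged by fluorescence microscopy at 63x.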

[3] = system: A549; assay: Induction of microtubule bundling in human A549 cells at 200 ug/mL incubated for 1 hr by alpha-tubulin staining based fluorescence microscopy; assay type: cell-based
Summary of the method: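 A549 cells grown in E-MEM with 10% FBS, 2 mM L-glutamine, penicillin and non-essential amino acids at 37°C, 5% CO2. Seeded at 50000 cells/ml on glass coverslips, exposed after 24 h. Then fixed and permeabilized in methanol at -20°C for 6 min and blocked in PBS+5% BSA. Stained with anti-α-tubulin (1:500), Alexa568 secondary and DAPI, and imaged by fluorescence microscopy.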

[4] = system: A549; assay: Inhibition of microtubule bundle formation in human A549 cells assessed as cell shrinking at 200 ug/mL incubated for 1 hr by alpha-tubulin staining based fluorescence microscopy; summary of the method: as §1
[5] = Stability of the compound in pH 10.2 carbonate buffer assessed as compound mean nano particles size at 2 mg/ml by quasi-elastic light scattering method; assay type: physicochemical
Summary of the method: (§2)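 Nanoassemblies formed by solvent displacement into water, 10 mM buffers (citrate or acetate pH 4.5, phosphate pH 7.5, borate or carbonate pH 10.2) or 100 mM NaCl, final 2 mg/mL. Mean diameter by quasi-elastic light scattering at 90° and 25°C, on samples diluted 1:20 in water; each value the average of five measurements.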

[6] = Stability of the compound in pH 10.2 borate buffer assessed as compound mean nano particles size at 2 mg/ml by quasi-elastic light scattering method; assay type: physicochemical; summary of the method: as §2
[7] = Stability of the compound in water assessed as compound mean nano particles size at 2 mg/ml by quasi-elastic light scattering method; assay type: physicochemical; details: buffer; summary of the method: as §2
[8] = system: MCF7; assay: Cytotoxicity against human MCF7 cells after 48 hrs by SRB assay; assay type: functional, cell-based; details: MCF7, 48 h
Summary of the method: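 Nanoassemblies diluted in culture medium and added at various concentrations for 48 h at 37°C/5% CO₂. Survival % vs untreated control; run thrice in triplicate; IC50 from dose–effect curves.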

[9] = Stability of the compound in presence of 100 mM NaCl assessed as compound mean nano particles size at 2 mg/ml by quasi-elastic light scattering method; assay type: physicochemical; summary of the method: as §2
[10] = Stability of the compound in pH 4.5 acetate buffer assessed as compound mean nano particles size at 2 mg/ml by quasi-elastic light scattering method; assay type: physicochemical; summary of the method: as §2
[11] = Stability in pH 9 borate buffer; assay type: physicochemical
[12] = Stability in human serum at 37 degC assessed as ratio of HPLC area of peaks corresponding to intact compound at time zero at 2 mg/ml measured after 48 hrs; assay type: ADME, cell-free; details: read-out: Stability
[13] = Stability of the compound assessed as compound mean nano particles size diluted with water at 2 mg/ml measured after 3 months at 5 degC by quasi-elastic light scattering method; assay type: physicochemical; details: buffer, 2191.5 h
Summary of the method: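 Nanoassemblies made by nanoprecipitation in water as 2 mg/mL dispersions, stored at 5°C. Size checked after three months on samples diluted with water, by light scattering.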

[14] = system: MCF7; assay: Cytotoxicity against human MCF7 cells in presence of 10 mM DTT after 48 hrs by SRB assay; assay type: functional, cell-based; details: MCF7, 48 h
[15] = Stability of the compound in pH 4.5 citrate buffer assessed as compound mean nano particles size at 2 mg/ml by quasi-elastic light scattering method; assay type: physicochemical; summary of the method: as §2
[16] = Stability of the compound in pH 7.5 phosphate buffer assessed as compound mean nano particles size at 2 mg/ml by quasi-elastic light scattering method; assay type: physicochemical; summary of the method: as §2
[17] = system: A549; assay: Binding affinity to microtubule in human A549 cells at 200 ug/mL incubated for 1 hr by alpha-tubulin staining based fluorescence microscopy; assay type: cell-based; summary of the method: as §1

SMILES	IC50 [1] [nM]	inhibition [2]	Activity [3]	inhibition [4]	Stability [5] [nm]	Stability [6] [nm]	Stability [7] [nm]	IC50 [8] [nM]	Stability [9]	Stability [10]	Stability [11]	remaining at 48 h, 2 mg/ml [12] [%]	Stability [13] [nm]	IC50 [14] [nM]	Stability [15] [nm]	Stability [16] [nm]	Activity [17]
CC(=O)O[C@H]1C(=O)[C@@]2(C)[C@H]([C@H](OC(=O)c3ccccc3)[C@]3(O)C[C@H](OC(=O)[C@H](O)[C@@H](NC(=O)c4ccccc4)c4ccccc4)C(C)=C1C3(C)C)[C@]1(OC(C)=O)CO[C@@H]1C[C@@H]2O [PACLITAXEL]	82	Active	Active	Active	–	–	–	–	–	–	–	–	–	–	–	–	–
CC[C@@]1(OC(=O)CCCCCCCCC(=O)OCCC/C(C)=C/CC/C(C)=C/CC/C=C(\C)CC/C=C(\C)CCC=C(C)C)C(=O)OCc2c1cc1n(c2=O)Cc2cc3ccccc3nc2-1	–	–	–	–	242.9	202.3	160.2	10500	461.1 nm	275.9 nm	Stable	85	172.4	20100	375.4	201.5	–
CC(C)=CCC/C(C)=C/CC/C(C)=C/CC/C=C(\C)CC/C=C(\C)CCCOC(=O)CCCCCCCCC(=O)O[C@H]1[C@@H](C)CCC[C@H]2O[C@H]2C[C@@H](/C(C)=C/c2csc(C)n2)OC(=O)C[C@H](O)C(C)(C)C(=O)[C@@H]1C	–	–	–	–	312.2	351.1	125.3	40200	502.4 nm	206 nm	Stable	70	142.9	45100	203.2	212.9	–
CC(=O)O[C@H]1C(=O)[C@@]2(C)[C@H]([C@H](OC(=O)c3ccccc3)[C@]3(O)C[C@H](OC(=O)[C@H](OC(=O)CCCSSCCCC(=O)OCCC/C(C)=C/CC/C(C)=C/CC/C=C(\C)CC/C=C(\C)CCC=C(C)C)[C@@H](NC(=O)c4ccccc4)c4ccccc4)C(C)=C1C3(C)C)[C@]1(OC(C)=O)CO[C@@H]1C[C@@H]2O	490	Active	–	Active	723.3	181.7	100.8	60	> 2 um	> 2 um	–	93	106.5	3	462.4	162.4	Active
CC[C@@]1(O)C(=O)OCc2c1cc1n(c2=O)Cc2cc3ccccc3nc2-1 [CAMPTOTHECIN]	1300	–	–	–	–	–	–	0.5	–	–	–	–	–	3	–	–	–
C/C(=C\c1csc(C)n1)[C@@H]1C[C@@H]2O[C@@H]2CCC[C@H](C)[C@H](O)[C@@H](C)C(=O)C(C)(C)[C@@H](O)CC(=O)O1 [EPOTHILONE A]	> 5000	Active	Active	Active	–	–	–	0.9	–	–	–	–	–	0.8	–	–	–
CC(=O)O[C@H]1C(=O)[C@@]2(C)[C@H]([C@H](OC(=O)c3ccccc3)[C@]3(O)C[C@H](OC(=O)[C@H](OC(=O)CCCCCCCCC(=O)OCCC/C(C)=C/CC/C(C)=C/CC/C=C(\C)CC/C=C(\C)CCC=C(C)C)[C@@H](NC(=O)c4ccccc4)c4ccccc4)C(C)=C1C3(C)C)[C@]1(OC(C)=O)CO[C@@H]1C[C@@H]2O	–	–	–	–	635.9	161.4	107.9	1210	> 2 um	> 2 um	Stable	95	110.5	1530	391.2	125.6	–
CC(=O)O[C@H]1C(=O)[C@@]2(C)[C@H]([C@H](OC(=O)c3ccccc3)[C@]3(O)C[C@H](OC(=O)[C@H](OC(=O)OCC/C(C)=C/CC/C(C)=C/CC/C=C(\C)CC/C=C(\C)CCC=C(C)C)[C@@H](NC(=O)c4ccccc4)c4ccccc4)C(C)=C1C3(C)C)[C@]1(OC(C)=O)CO[C@@H]1C[C@@H]2O	–	–	–	–	–	–	–	9100	–	–	–	94	181.1	8700	–	–	–
COc1cc([C@@H]2c3cc4c(cc3[C@H](OC(=O)CCCCCCCCC(=O)OCCC/C(C)=C/CC/C(C)=C/CC/C=C(\C)CC/C=C(\C)CCC=C(C)C)[C@H]3COC(=O)[C@H]23)OCO4)cc(OC)c1OC	–	–	–	–	315	211.3	180.5	106000	720.3 nm	287.5 nm	Stable	82	210.5	111000	629.2	193.5	–
CC(C)=CCC/C(C)=C/CC/C(C)=C/CC/C=C(\C)CC/C=C(\C)CCCOC(=O)CCCSSCCCC(=O)O[C@H]1[C@@H](C)CCC[C@H]2O[C@H]2C[C@@H](/C(C)=C/c2csc(C)n2)OC(=O)C[C@H](O)C(C)(C)C(=O)[C@@H]1C	> 5000	Active	–	Active	212.2	207.7	165.1	1300	312.9 nm	201.5 nm	–	58	191.1	500	197.8	235.5	–
COc1cc([C@@H]2c3cc4c(cc3[C@H](O)[C@H]3COC(=O)[C@H]23)OCO4)cc(OC)c1OC [PODOFILOX]	59	Active	–	Active	–	–	–	0.1	–	–	–	–	–	0.4	–	–	–
CC[C@@]1(OC(=O)CCCSSCCCC(=O)OCCC/C(C)=C/CC/C(C)=C/CC/C=C(\C)CC/C=C(\C)CCC=C(C)C)C(=O)OCc2c1cc1n(c2=O)Cc2cc3ccccc3nc2-1	> 5000	–	–	–	250.6	160.3	195.3	8600	339.7 nm	224.3 nm	–	70	210.2	800	376.4	198.9	–
COc1cc([C@@H]2c3cc4c(cc3[C@H](OC(=O)CCCSSCCCC(=O)OCCC/C(C)=C/CC/C(C)=C/CC/C=C(\C)CC/C=C(\C)CCC=C(C)C)[C@H]3COC(=O)[C@H]23)OCO4)cc(OC)c1OC	7640	Active	–	Active	242.9	202.3	185.9	400	676 nm	275.9 nm	–	52	215.3	60	428.3	201.5	–
